Assay results reported in ChEMBL document CHEMBL5053482, “Rapid Optimization of the Metabolic Stability of a Human Immunodeficiency Virus Type-1 Capsid Inhibitor Using a Multistep Computational Workflow” (J Med Chem, 2021).
The source made the active and inactive calls. The rule behind the calls is not given here.

Legend:
[1] = Binding affinity to hexameric C-terminal His-tagged HIV1 NL4-3 capsid protein A14C/E45C/W184A/M185A mutant expressed in Escherichia coli BL21 codon plus (DE3)RIL assessed as dissociation constant by SPR analysis; set-up: species or system Human immunodeficiency virus 1
Summary of the method: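 SPR at 25 °C using one-shot kinetics. Disulfide-stabilized CA hexamer was assembled by βME dialysis, isolated by SEC, and amine-coupled to a GLH chip at 100 μg/mL in 10 mM sodium acetate pH 5.0. An IgG b12 surface served as reference. Compound was injected as 1:4 serial dilutions from 5 or 2 μM in PBS with 3% DMSO and 0.005% polysorbate 20, pH 7.4, at 100 μl/min. Association was 1 min and dissociation up to 5 min.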

[2] = system: Human immunodeficiency virus 1; assay: Binding affinity to hexameric C-terminal His-tagged HIV1 NL4-3 capsid protein A14C/E45C/W184A/M185A mutant expressed in Escherichia coli BL21 codon plus (DE3)RIL assessed as association rate constant by SPR analysis
Summary of the method: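 Disulfide-stabilised CA hexamers, isolated by size exclusion after stepwise βME dialysis, amine-coupled at 100 μg/mL (10mM sodium acetate pH 5.0) to GLH chip; IgG b12 reference surface. 25 °C; running buffer PBS, 3% DMSO, 0.005% polysorbate 20, pH 7.4. One-shot kinetics of 1:4 serial dilutions from 5 or 2 μM, 100 μl/min, 1 min association, up to 5 min dissociation.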

[3] = Cytotoxicity against in human U87.CD4.CCR5.CXCR4 cells assessed as reduction in cell viability measured after 48 hrs by CCK8 assay; format: cell-based; details: u87.cd4.ccr5.cxcr4, 48 h
Summary of the method: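 U87 cells stably expressing CD4/CCR5 or CD4/CXCR4 were grown in a humidified 5% CO2 atmosphere at 37°C and seeded at 1.2 × 10^4 cells/well 24 h before treatment. Cells were exposed to compound (1mM-0.3μM) or DMSO for 48 h at 37°C, then to CCK-8 for 4 h at 37°C, and absorbance was read at 450 nm. Controls were untreated cells and 0.1% SDS-treated cells.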

[4] = Half life in human liver microsomes; format: ADME, Microsome
[5] = system: Human immunodeficiency virus 1; assay: Antiviral activity against HIV1 NL4-3 Env-deficient pseudotype virus infected in human U87.CD4.CCR5.CXCR4 cells assessed by reduction in viral infection in early stage measured after 48 hrs by luciferase activity based single-round infection assay; format: functional, organism-based
[6] = Therapeutic index, ratio of CC50 for cytotoxicity against human 87.CD4.CCR5.CXCR4 cells to IC50 for antiviral activity against HIV1 NL4-3 virus in human 87.CD4.CCR5.CXCR4 cells; format: toxicity, cell-based; details: read-out: TI
Summary of the method: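 U87.CD4.CCR5/CXCR4 cells were seeded 24 h ahead and incubated 48 h at 37°C. Antiviral arm: p24-normalised single-round luciferase pseudovirus (pNL4-3-Luc+R-E− backbone, BG505 Env), luminescence read after lysis. […] Index is CC50 divided by IC50.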

[7] = system: Human immunodeficiency virus 1; assay: Binding affinity to C-terminal His-tagged HIV1 NL4-3 capsid protein M66A mutant expressed in Escherichia coli BL21 codon plus (DE3)RIL
[8] = system: Human immunodeficiency virus 1; assay: Binding affinity to C-terminal His-tagged HIV1 NL4-3 capsid protein K70A mutant expressed in Escherichia coli BL21 codon plus (DE3)RIL
[9] = system: Human immunodeficiency virus 1; assay: Binding affinity to C-terminal His-tagged HIV1 NL4-3 capsid protein N57A mutant expressed in Escherichia coli BL21 codon plus (DE3)RIL
[10] = Human immunodeficiency virus 1, NL4-3, U87.CD4.CCR5.CXCR4, 48 h, read-out: IC50

Structure (SMILES) | Kd [1] [nM] | Ka [2] | CC50 ([3]; read-out: CC50) [nM] | t1/2 [4] [min] | IC50 [5, 10] [nM] | selectivity ratio [6] | CC50 [3] | IC50 ([5]; u87.cd4.ccr5.cxcr4) | Activity [7] | Activity [8] | Activity [9]
CN(C(=O)[C@H](Cc1ccccc1)NC(=O)Cc1c[nH]c2c(N)cccc12)c1ccccc1 | 139 | 4.76 10^5/M/s | 101000 | 15.4 | 62.1 | 1630 |  |  |  |  | 
CN(C(=O)[C@H](Cc1ccccc1)NC(=O)Cc1n[nH]c2c(N)cccc12)c1ccc2[nH]ncc2c1 | 337 | 2.86 10^5/M/s | 102000 | 102 | 279 | 365 |  |  |  |  | 
Cc1[nH]c2ccccc2c1CC(=O)N[C@H](Cc1ccccc1)C(=O)N(C)c1ccc2[nH]ncc2c1 |  |  |  |  |  |  | Not Active | Not Active |  |  | 
Cc1[nH]c2ccccc2c1CC(=O)NC(Cc1ccccc1)C(=O)N(C)c1ccc2[nH]ncc2c1 (racemic) | 43.9 | 2.75 10^5/M/s | 76900 |  | 38.3 | 2010 |  |  | inactive | inactive | inactive
CN(C(=O)[C@@H](Cc1ccccc1)NC(=O)Cc1n[nH]c2c(N)cccc12)c1ccc2[nH]ncc2c1 |  |  |  |  |  |  | Not Active | Not Active |  |  | 
Cc1[nH]c2ccccc2c1CC(=O)N[C@@H](Cc1ccccc1)C(=O)N(C)c1ccc2[nH]ncc2c1 | 25 | 4.37 10^5/M/s | 46900 | 1 | 20.6 | 2280 |  |  |  |  | 
Cc1[nH]c2ccccc2c1CC(=O)N[C@H](Cc1ccccc1)C(=O)N(C)c1ccccc1 |  |  |  |  |  |  | Not Active | Not Active |  |  | 
CN(C(=O)[C@@H](Cc1ccccc1)NC(=O)Cc1c[nH]c2c(N)cccc12)c1ccccc1 |  |  |  |  |  |  | Not Active | Not Active |  |  | 
CN(C(=O)C(Cc1ccccc1)NC(=O)Cc1c[nH]c2c(N)cccc12)c1ccccc1 (racemic) | 189 | 5.62 10^5/M/s | 83500 |  | 97.2 | 859 |  |  | inactive | inactive | inactive
CN(C(=O)C(Cc1ccccc1)NC(=O)Cc1n[nH]c2c(N)cccc12)c1ccc2[nH]ncc2c1 (racemic) | 494 | 2.2 10^5/M/s | 415000 |  | 2420 | 171 |  |  | inactive | inactive | inactive
Cc1[nH]c2ccccc2c1CC(=O)N[C@@H](Cc1ccccc1)C(=O)N(C)c1ccccc1 |  | 4.75 10^5/M/s | 66700 |  | 80 |  |  |  |  |  | 
Cc1[nH]c2ccccc2c1CC(=O)NC(Cc1ccccc1)C(=O)N(C)c1ccccc1 (racemic) |  | 3.07 10^5/M/s | 36800 |  | 55.5 |  |  |  | inactive | inactive | inactive
